Results collected from several papers.
Each line is one published result; the experiments were not run side by side.
Action: inhibitor
MAPK14: Mitogen-activated protein kinase 14 (MAPK14, Homo sapiens, UniProt Q16539)

SMILES	target	assay	test system	setting	inhibition [%]
CCCCNc1ncc2c(-c3ccc(F)cc3)nn(C[C@H]3CC[C@H](N)CC3)c2n1	MAPK14	target engagement in cells, chemoproteomics		20 mM	60.6
CNC(=O)c1cc(Oc2ccc(NC(=O)Nc3ccc(Cl)c(C(F)(F)F)c3)cc2)ccn1	MAPK14	enzyme activity		0.3 µM	-9
CS(=O)(=O)Nc1cccc(-c2csc(NC(=O)CSc3nc4nccnc4c(=O)n3CCc3ccccc3)n2)c1	MAPK14	enzyme activity		10 µM	-1
CNc1cc(Oc2cc(C(=O)Nc3cc(N4CCN(C)CC4)cc(C(F)(F)F)c3)ccc2C)ncn1	MAPK14	target engagement in cells, chemoproteomics	Huh-7	1 µM	-29
COc1cc2ncnc(Nc3ccc(Oc4ccccc4)cc3C)c2cc1OC	MAPK14	enzyme activity		1 µM	3
CN1CC(Oc2cnc(C#N)cc2-c2ccn3nc(NC(=O)C4CC4)cc3c2)C1	MAPK14	enzyme activity		1 µM	-19
COc1cccc2c(NCc3ccccc3)nc(-n3c(N)nc4ccccc43)nc12	MAPK14	target engagement in cells, chemoproteomics		20 mM	16.5
CC/C(=N\NC(=O)NCc1cccc(O)c1)c1ccc(O)c(C)c1O	MAPK14	enzyme activity		0.1 µM	-2.8
CN(C)C1CCN(CC#Cc2nn(C3CCCC3)c3nc(NCc4ccccc4)ncc23)C1 (stereo not drawn)	MAPK14	enzyme activity, FRET		1 µM	3
O=C(CSc1nc2nccnc2c(=O)n1CCc1ccccc1)Nc1nccs1	MAPK14	enzyme activity		10 µM	3
Cc1ccc(Nc2nccc(N(C)c3ccc4c(C)n(C)nc4c3)n2)cc1S(N)(=O)=O	Mitogen-activated protein kinase 14 (MAPK14, Homo sapiens, UniProt Q16539, T106M)	enzyme activity		10 µM	13
CN(c1ncccc1CNc1nc(Nc2ccc3c(c2)CC(=O)N3)ncc1C(F)(F)F)S(C)(=O)=O	MAPK14	enzyme activity		1 µM	0
CCCS(=O)(=O)Nc1ccc(F)c(C(=O)c2c[nH]c3ncc(-c4ccc(Cl)cc4)cc23)c1F	MAPK14	enzyme activity		1 µM	< 10
CCN(CC)CCNC(=O)c1c(C)[nH]c(/C=C2\C(=O)Nc3ccc(F)cc32)c1C	MAPK14	enzyme activity		10 µM	-1
COc1cc2ncnc(Nc3ccc(Oc4ccccc4)c(C)c3C)c2cc1OC	MAPK14	enzyme activity		1 µM	-3
